Data set [1] concerns BSF T. brucei. Particulars: cited from earlier work.
Data set [2] concerns the target rTbHK1 (recombinant T. brucei hexokinase 1). The note with it: read-out: rTbHK1 IC50; initial round of SAR study; cited from earlier work.
In the next data set the test system is mammalian hexokinase. Particulars: cited from earlier work.
Data set [3] has as its system BSF T. brucei. Briefly: Growth inhibition of BSF T. brucei cultures. Type of data set: cell-based, Trypanosoma brucei. The note with it: for EC50: read-out: BSF EC50, dose-response in triplicate, 384-well format. In outline: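 Bloodstream-form T. brucei cultures were treated in triplicate with test compound at 10 μM, with DMSO vehicle as negative control and a reference inhibitor as positive control on each plate. Percent growth inhibition was calculated against DMSO-treated parasites on the same plate. Compounds giving >50% inhibition at 10 μM went to triplicate dose-response curves, and the EC50 was fitted as the concentration killing 50% of parasites.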

The target in data set [4] is rTbHK1 (recombinant T. brucei hexokinase 1). Briefly: rTbHK1 enzyme inhibition assay. Particulars: read-out: TbHK1 IC50; dose-response. The data set is classed as biochemical, Trypanosoma brucei. In outline:
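Recombinant TbHK1 was expressed in and isolated from Escherichia coli or yeast. The purified enzyme was tested in triplicate for percent inhibition at 10 μM test compound. IC50 was taken as the concentration giving 50% inhibition of TbHK1 activity.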

The test system of another data set is human cell lines. The note with it: cited from earlier work.

Where two headings read alike, the source gives them in different places.

As to `CC(C)(C)c1ccc(C(=O)Nc2cc(Cl)c(Br)cc2C(=O)O)cc1` [Compound 2], the “Trypanocidal activity against whole-cell BSF parasites (result in words)” value in the data set with BSF T. brucei [1] was “not an effective trypanocide”. The concentration for half-maximal inhibition (IC50) in data set [2] was 980 ± 70 nM; in data set [4] it was 980 ± 67 nM. Moreover, in the data set with mammalian hexokinase, the “Impact on a mammalian hexokinase” value is listed as “no impact”. Besides, in the data set with BSF T. brucei [3] (10 μM, triplicate, vs DMSO controls), the “%BSF Growth Inhibition (10 μM)” value came out at 6.9 ± 3.0%. In addition, the EC50 with BSF T. brucei [3] is greater than 10000 nM. Also, in the data set on human cell lines, the “Toxicity toward human cell lines” value is given as “no appreciable toxicity”.
With `N=C(N)c1ccc(OCCCCCOc2ccc(C(=N)N)cc2)cc1` [pentamadine], in the data set on BSF T. brucei [3], the EC50 was 3 ± 1 nM.

Broadly, the IC50 is the point on the concentration scale where inhibition reaches its midpoint. Broadly, the EC50 is the concentration at which the effect is half-maximal.

The record behind these values is publication PMC5576345 (Chemical communications (Cambridge, England), 2017).
